According to ChEMBL document CHEMBL4346679, “N, N', N″-trisubstituted guanidines: Synthesis, characterization and evaluation of their leishmanicidal activity” (Eur J Med Chem, 2019):
Active and inactive are the calls of the source. No cut-off for these calls is given here.

Legend:
Leishmania amazonensis [1] = experiment: Antileishmanial activity against promastigote stage of Leishmania amazonensis MPRO/BR/1972/M1841-LV-79 assessed as parasite growth inhibition after 72 hrs by MTT assay; format: functional, organism-based; details: MPRO/BR/1972/M1841-LV-79, 72 h
Summary of the method: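 Promastigotes at 1 × 10^7/mL in LIT + 10% FBS were exposed 72 h at 28 °C to ten concentrations, 0.5–100 µM (final DMSO 0.1%). Viability was read by MTT, with formazan dissolved in SDS-HCl and absorbance at 570 nm. Run in triplicate; IC50 from nonlinear regression.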

Leishmania amazonensis [2] = experiment: Antileishmanial activity against Leishmania amazonensis MPRO/BR/1972/M1841-LV-79 amastigotes infected in mouse peritoneal macrophages assessed as parasite growth inhibition after 24 hrs by Giemsa staining-based microscopic method; format: functional, organism-based; details: MPRO/BR/1972/M1841-LV-79, 24 h
Summary of the method: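 Peritoneal macrophages (3 × 10^5/well on coverslips, RPMI 1640 + 10% FBS) adhered 4 h at 37 °C, 5% CO2, then infected with stationary-phase promastigotes at 5:1 for 4 h. After washing, cells were cultured 18 h, then treated 24 h with compounds or reference drugs. Cells were methanol-fixed and Giemsa-stained. Infection index = % infected macrophages × mean amastigotes per infected cell. IC50 was fitted by regression.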

[3] = Cytotoxicity against mouse peritoneal macrophages assessed as decrease in cell viability after 24 hrs by MTT assay; format: cell-based, Peritoneal macrophage
Summary of the method: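 Peritoneal macrophages (1 × 10^5/well) in RPMI 1640 with 10% FBS, 25 mM HEPES and 2 mM L-glutamine were pre-incubated 4 h. They were then exposed to compounds for 24 h at 37 °C, 5% CO2. Viability was read by MTT; CC50 determined.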

[4] = Safety index, ratio of CC50 for mouse peritoneal macrophage to IC50 for promastigote stage of Leishmania amazonensis MPRO/BR/1972/M1841-LV-79; format: toxicity; details: read-out: Ratio CC50/IC50
[5] = Safety index, ratio of CC50 for mouse peritoneal macrophages to IC50 for Leishmania amazonensis MPRO/BR/1972/M1841-LV-79 amastigotes infected in mouse peritoneal macrophages; format: toxicity; details: read-out: Ratio CC50/IC50
Leishmania amazonensis [6] = experiment: Antileishmanial activity against Leishmania amazonensis MPRO/BR/1972/M1841-LV-79 amastigotes infected in mouse peritoneal macrophages assessed as reduction in number of intracellular amastigotes at 25 uM after 72 hrs by Giemsa staining-based microscopic method relative to control; format: functional; set-up: scale not given: the % may be the effect or the level left
Summary of the method: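 Infected peritoneal macrophages were treated with 25 µM of each compound, pentamidine or AmpB for 72 h. The infection index (% infected macrophages × amastigotes per infected macrophage) was compared with untreated infected cells. Data are given as mean ± SD.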

Leishmania amazonensis [7] = experiment: Antileishmanial activity against promastigote stage of Leishmania amazonensis MPRO/BR/1972/M1841-LV-79 infected in Balb/c mouse assessed as reduction in parasitic load at 0.13 mg/kg, ip administered once daily for 15 days by limiting dilution method relative to control; format: functional; set-up: scale not given: the % may be the effect or the level left
Summary of the method: (§1)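 Footpad-infected female BALB/c mice (1 × 10^7 parasites/mL promastigotes; 5 per group) were treated from six weeks post-infection. Dosing was daily ip for 15 days: 0.13 or 0.25 mg/kg/day (PBS, 0.1% DMSO), AmpB 2 mg/kg/day, or PBS vehicle. Skin-lesion parasite burden was quantified after treatment by limiting dilution and compared with untreated infected mice. Data are mean ± SD.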

Leishmania amazonensis [8] = experiment: Antileishmanial activity against promastigote stage of Leishmania amazonensis MPRO/BR/1972/M1841-LV-79 infected in Balb/c mouse assessed as reduction in volume of foot lesions at 0.13 to 0.25 mg/kg, ip administered once daily for 15 days measured every 5 days during compound dosing by caliper method; format: functional, organism-based
Summary of the method: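 Infected BALB/c mice (5 per group) were dosed daily ip for 15 days, starting six weeks after footpad inoculation: 0.13 or 0.25 mg/kg/day, AmpB 2 mg/kg/day, or PBS. Foot lesion thickness was measured with a dial caliper every 5 days.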

Leishmania amazonensis [9] = experiment: Antileishmanial activity against promastigote stage of Leishmania amazonensis MPRO/BR/1972/M1841-LV-79 infected in Balb/c mouse assessed as reduction in parasitic load at 0.25 mg/kg, ip administered once daily for 15 days by limiting dilution method relative to control; format: functional; set-up: scale not given: the % may be the effect or the level left; summary of the method: as §1
[10] = Mutagenicity in Swiss albino mouse assessed as frequency of micronucleated reticulocytes per 2000 cells at 25 mg/kg administered via gavage by acridine orange staining-based micronucleus test; format: toxicity, organism-based; details: in vivo, po
Summary of the method: (§2)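 Male Swiss albino mice (30 ± 4 g, 5 per group) were dosed by gavage at 25, 50 or 100 mg/kg. Controls: 0.5% hydroxyethylcellulose (negative) and ip cyclophosphamide 50 mg/kg (positive). Peripheral blood was placed on acridine orange (1 mg/mL) pre-stained slides heated at 70 °C. Fluorescence microscopy used 488 nm light; micronucleated cells were counted among 2000 reticulocytes per animal.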

[11] = Mutagenicity in Swiss albino mouse assessed as frequency of micronucleated reticulocytes per 2000 cells at 50 mg/kg administered via gavage by acridine orange staining-based micronucleus test; format: toxicity, organism-based; details: in vivo, po; summary of the method: as §2
[12] = Mutagenicity in Swiss albino mouse assessed as frequency of micronucleated reticulocytes per 2000 cells at 100 mg/kg administered via gavage by acridine orange staining-based micronucleus test; format: toxicity, organism-based; details: in vivo, po; summary of the method: as §2
Mus musculus [13] = experiment: Mutagenic index, ratio of test compound effect to hydroxyethylcellulose effect for Swiss albino mouse assessed as frequency of micronucleated reticulocytes per 2000 cells at 25 mg/kg administered via gavage; format: organism-based; details: in vivo, po
Summary of the method: (§3)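 Male Swiss albino mice (5 per group) received 25, 50 or 100 mg/kg by gavage. The negative control got 0.3 mL of 0.5% hydroxyethylcellulose; the positive control got cyclophosphamide 50 mg/kg ip. Micronucleated reticulocytes were counted per 2000 cells on acridine orange-stained slides. MI = treated MNRET ÷ negative-control MNRET.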

Mus musculus [14] = experiment: Mutagenic index, ratio of test compound effect to hydroxyethylcellulose effect for Swiss albino mouse assessed as frequency of micronucleated reticulocytes per 2000 cells at 50 mg/kg administered via gavage; format: organism-based; details: in vivo, po; summary of the method: as §3
Mus musculus [15] = experiment: Mutagenic index, ratio of test compound effect to hydroxyethylcellulose effect for Swiss albino mouse assessed as frequency of micronucleated reticulocytes per 2000 cells at 100 mg/kg administered via gavage; format: organism-based; details: in vivo, po; summary of the method: as §3
[16] = Toxicity in Balb/c mouse infected with promastigote stage of Leishmania amazonensis MPRO/BR/1972/M1841-LV-79 assessed as change in body weight at 0.13 to 0.25 mg/kg, ip administered once daily for 15 days measured during compound dosing; format: organism-based; details: in vivo, 360 h
Leishmania amazonensis [17] = experiment: Antileishmanial activity against promastigote stage of Leishmania amazonensis MPRO/BR/1972/M1841-LV-79 infected in Balb/c mouse assessed as increase in plasma bilirubin level at 0.13 to 0.25 mg/kg, ip administered once daily for 15 days measured during compound dosing; format: functional, organism-based
[18] = Renal toxicity in Balb/c mouse infected with promastigote stage of Leishmania amazonensis MPRO/BR/1972/M1841-LV-79 assessed as change in plasma creatinine level at 0.13 to 0.25 mg/kg, ip administered once daily for 15 days measured post-last dose; format: organism-based; details: in vivo, 360 h
Summary of the method: (§4)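 Female BALB/c mice (4 weeks old, 5 per group) were infected in the left hind footpad with 1 × 10^7 parasites/mL of infective promastigotes. After six weeks they received daily ip doses for 15 days: 0.13 or 0.25 mg/kg/day (from DMSO stock in PBS, 0.1% DMSO), AmpB 2 mg/kg/day in sterile water, or PBS. Controls were untreated infected and uninfected mice. At end of treatment, plasma bilirubin, AST, ALT, ALP, urea and creatinine were measured with commercial kits.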

[19] = Renal toxicity in Balb/c mouse infected with promastigote stage of Leishmania amazonensis MPRO/BR/1972/M1841-LV-79 assessed as change in plasma urea level at 0.13 to 0.25 mg/kg, ip administered once daily for 15 days measured post-last dose; format: organism-based; details: in vivo, 360 h; summary of the method: as §4
Leishmania amazonensis [20] = experiment: Antileishmanial activity against promastigote stage of Leishmania amazonensis MPRO/BR/1972/M1841-LV-79 infected in Balb/c mouse assessed as decrease in plasma alkaline phosphatase level at 0.13 to 0.25 mg/kg, ip administered once daily for 15 days measured post-last dose; format: functional, organism-based; summary of the method: as §4
Leishmania amazonensis [21] = experiment: Antileishmanial activity against promastigote stage of Leishmania amazonensis MPRO/BR/1972/M1841-LV-79 infected in Balb/c mouse assessed as decrease in plasma aspartate aminotransferase level at 0.13 to 0.25 mg/kg, ip administered once daily for 15 days measured post-last dose; format: functional, organism-based; summary of the method: as §4
Leishmania amazonensis [22] = experiment: Antileishmanial activity against promastigote stage of Leishmania amazonensis MPRO/BR/1972/M1841-LV-79 infected in Balb/c mouse assessed as decrease in plasma alanine aminotransferase level at 0.13 to 0.25 mg/kg, ip administered once daily for 15 days measured post-last dose; format: functional, organism-based; summary of the method: as §4

SMILES | IC50 (Leishmania amazonensis [1]) | IC50 (Leishmania amazonensis [2]) | CC50 at 24 h [3] | selectivity ratio [4] | selectivity ratio [5] | Activity (Leishmania amazonensis [6]) | further results
O=C(/N=C(/NCc1ccccc1)Nc1ccc(Cl)cc1)c1ccccc1 | 19.7 µM | 41.2 µM | 827 µM | 42 | 20.1 | 19% | 
N=C(N)c1ccc(OCCCCCOc2ccc(C(=N)N)cc2)cc1 [PENTAMIDINE] | 7.6 µM | 5.07 µM | 35.7 µM | 4.7 | 7 | 81% | 
COc1ccc(N/C(=N\C(=O)c2ccccc2)NCc2ccccc2)cc1 | 25.4 µM | 21.1 µM | 837 µM | 32.9 | 39.6 |  | 
Cc1ccc(N/C(=N\C(=O)c2ccccc2)NCc2ccccc2)cc1 | 20.9 µM | 24.2 µM | 876 µM | 41.9 | 36.2 |  | 
O=C(/N=C(/NCc1ccccc1)Nc1ccc([N+](=O)[O-])cc1)c1ccccc1 | 11.5 µM | 22.1 µM | 802 µM | 69.7 | 36.4 |  | 
CC(C)(C)c1ccc(N/C(=N\C(=O)c2ccccc2)NCc2ccccc2)cc1 | 25.9 µM | 17.2 µM | 1120 µM | 43.2 | 65 |  | 
O=C(/N=C(/NCc1ccccc1)Nc1ccc(Br)cc1)c1ccccc1 | 19.6 µM | 5.6 µM | 738 µM | 37.7 | 132 | 86% | Activity (Leishmania amazonensis [7]): 46%; Activity (Leishmania amazonensis [8]): Active; Activity (Leishmania amazonensis [9]): 60%; Activity [10]: 7; Activity [11]: 8; Activity [12]: 6; Ratio (Mus musculus [13]): 1.4; Ratio (Mus musculus [14]): 1.6; Ratio (Mus musculus [15]): 1.2; Activity [16]: Non-Toxic; Activity (Leishmania amazonensis [17]): Active; Activity [18]: Non-Toxic; Activity [19]: Non-Toxic; Activity (Leishmania amazonensis [20]): Active; Activity (Leishmania amazonensis [21]): inactive; Activity (Leishmania amazonensis [22]): Active
O=C(/N=C(/NCc1ccccc1)Nc1ccc(C(F)(F)F)cc1)c1ccccc1 | 6.8 µM | 21.4 µM | 18.6 µM | 2.7 | 0.8 |  | 
O=C(/N=C(/NCc1ccccc1)Nc1ccccc1)c1ccccc1 | 22.6 µM |  | 35.9 µM | 1.6 |  |  | 
O=C(/N=C(/NCc1ccccc1)Nc1ccc(F)cc1)c1ccccc1 | 21.9 µM | 19 µM | 866 µM | 39.5 | 45.5 | 70% | 
O=C(/N=C(/NCc1ccccc1)Nc1ccc(I)cc1)c1ccccc1 | 15.9 µM | 7.1 µM | 619 µM | 38.9 | 87.1 | 78% | Activity [10]: 3; Activity [11]: 5; Activity [12]: 6; Ratio (Mus musculus [13]): 0.6; Ratio (Mus musculus [14]): 1; Ratio (Mus musculus [15]): 1.2
